ChEMBL document CHEMBL4219100, “Discovery of selective EGFR modulator to inhibit L858R/T790M double mutants bearing a N-9-Diphenyl-9H-purin-2-amine scaffold” (Bioorg Med Chem, 2018)

Key:
A549 = test: Cytotoxicity against human A549 cells expressing wild-type EGFR/K-ras mutant after 72 hrs by MTT assay; format: cell-based; settings: A549, 72 h
Summary of the method: (§1)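 Cells grown in MEM with 10% FBS; about 4×10^3 cells per well seeded and held 24 h at 37°C in 5% CO₂. Compounds then added and culture continued 72 h. MTT added ([…]) for 4 h at 37°C. Formazan dissolved in DMSO and absorbance read at 492 nm against 630 nm reference. Each compound tested three times per line; IC50 is the mean of at least three determinations.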

NCI-H1975 = test: Cytotoxicity against human NCI-H1975 cells expressing EGFR L858R/T790M double mutant after 72 hrs by MTT assay; format: functional, cell-based; settings: NCI-H1975, 72 h; summary of the method: as §1
HT-29 = test: Cytotoxicity against human HT-29 cells after 72 hrs by MTT assay; format: cell-based; settings: HT-29, 72 h; summary of the method: as §1
Homo sapiens [1] = organism: Homo sapiens; test: Selectivity ratio of IC50 for human A549 cells expressing wild-type EGFR/K-Ras mutant to IC50 for human NCI-H1975 cells expressing EGFR L858R/T790M double mutant
[2] = target: Epidermal growth factor receptor (Homo sapiens, UniProt P00533); test: Inhibition of recombinant human GST-tagged EGFR cytoplasmic domain (668 to 1210 residues) expressed in baculovirus expression system using FAM-labelled peptide as substrate pretreated for 10 mins followed by substrate addition measured after 1 hr by mobility shift assay
[3] = target: Epidermal growth factor receptor (Homo sapiens, UniProt P00533, L858R/T790M); test: Inhibition of recombinant human GST-tagged EGFR L858R/T790M double mutant cytoplasmic domain (668 to 1210 residues) expressed in baculovirus expression system using FAM-labelled peptide as substrate pretreated for 10 mins followed by substrate addition measured after 1 hr by mobility shift assay
[4] = target: Epidermal growth factor receptor (Homo sapiens, UniProt P00533, T790M); test: Inhibition of recombinant human GST-tagged EGFR T790M mutant cytoplasmic domain (668 to 1210 residues) expressed in baculovirus expression system using FAM-labelled peptide as substrate pretreated for 10 mins followed by substrate addition measured after 1 hr by mobility shift assay
Homo sapiens [5] = organism: Homo sapiens; test: Selectivity ratio of IC50 for recombinant human GST-tagged EGFR cytoplasmic domain (668 to 1210 residues) expressed in baculovirus expression system to IC50 for recombinant human GST-tagged EGFR L858R/T790M double mutant cytoplasmic domain (668 to 1210 residues) expressed in baculovirus expression system
Summary of the method: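 Caliper mobility-shift kinase assay in 50 mM HEPES pH 7.5, 0.0015% Brij35, 2 mM DTT. Five-point DMSO dilution series, in duplicate. Enzyme (EGFR form as appropriate) was preincubated with compound for 10 min at room temperature. FAM-labeled peptide plus ATP was added, then 1 h at 28°C. Stopped with EDTA buffer. Percent inhibition came from substrate conversion; ratio taken as WT IC50 over L858R/T790M IC50.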

Chain of Epidermal growth factor receptor (Homo sapiens, UniProt P00533) (P00533 whole entry, the tested form may be a part): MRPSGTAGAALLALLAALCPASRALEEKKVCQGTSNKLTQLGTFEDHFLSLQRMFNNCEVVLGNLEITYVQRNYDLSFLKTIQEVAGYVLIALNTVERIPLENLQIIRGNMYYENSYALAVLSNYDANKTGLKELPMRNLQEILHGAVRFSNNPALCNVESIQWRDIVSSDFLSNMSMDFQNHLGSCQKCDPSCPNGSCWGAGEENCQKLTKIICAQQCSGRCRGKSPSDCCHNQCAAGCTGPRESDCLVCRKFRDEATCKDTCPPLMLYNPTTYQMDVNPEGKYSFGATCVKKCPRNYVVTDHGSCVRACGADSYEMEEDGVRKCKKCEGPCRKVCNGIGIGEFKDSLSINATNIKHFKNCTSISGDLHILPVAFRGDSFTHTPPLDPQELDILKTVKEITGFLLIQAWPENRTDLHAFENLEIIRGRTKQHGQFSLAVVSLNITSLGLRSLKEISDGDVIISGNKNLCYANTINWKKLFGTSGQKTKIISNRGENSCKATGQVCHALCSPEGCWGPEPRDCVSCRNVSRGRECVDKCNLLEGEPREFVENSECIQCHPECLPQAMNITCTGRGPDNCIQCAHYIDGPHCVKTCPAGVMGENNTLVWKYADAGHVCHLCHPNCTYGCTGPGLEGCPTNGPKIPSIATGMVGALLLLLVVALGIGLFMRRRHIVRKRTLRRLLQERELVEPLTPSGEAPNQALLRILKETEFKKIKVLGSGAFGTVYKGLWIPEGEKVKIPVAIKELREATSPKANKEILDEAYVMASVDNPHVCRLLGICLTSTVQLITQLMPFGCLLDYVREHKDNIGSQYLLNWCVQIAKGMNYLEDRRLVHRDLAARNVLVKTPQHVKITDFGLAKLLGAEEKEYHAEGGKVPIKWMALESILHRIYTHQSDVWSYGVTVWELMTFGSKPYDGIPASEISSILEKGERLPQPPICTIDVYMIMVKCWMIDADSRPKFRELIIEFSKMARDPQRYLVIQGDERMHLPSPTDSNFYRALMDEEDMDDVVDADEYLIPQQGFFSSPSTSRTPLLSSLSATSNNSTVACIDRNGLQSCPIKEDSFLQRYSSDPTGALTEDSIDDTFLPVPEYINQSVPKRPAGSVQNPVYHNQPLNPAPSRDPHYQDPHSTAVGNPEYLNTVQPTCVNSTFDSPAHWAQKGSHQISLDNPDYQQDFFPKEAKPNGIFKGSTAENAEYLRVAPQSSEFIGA
Chain of Epidermal growth factor receptor (Homo sapiens, UniProt P00533, L858R/T790M) (P00533 25-1210 T790M/L858R limits assumed): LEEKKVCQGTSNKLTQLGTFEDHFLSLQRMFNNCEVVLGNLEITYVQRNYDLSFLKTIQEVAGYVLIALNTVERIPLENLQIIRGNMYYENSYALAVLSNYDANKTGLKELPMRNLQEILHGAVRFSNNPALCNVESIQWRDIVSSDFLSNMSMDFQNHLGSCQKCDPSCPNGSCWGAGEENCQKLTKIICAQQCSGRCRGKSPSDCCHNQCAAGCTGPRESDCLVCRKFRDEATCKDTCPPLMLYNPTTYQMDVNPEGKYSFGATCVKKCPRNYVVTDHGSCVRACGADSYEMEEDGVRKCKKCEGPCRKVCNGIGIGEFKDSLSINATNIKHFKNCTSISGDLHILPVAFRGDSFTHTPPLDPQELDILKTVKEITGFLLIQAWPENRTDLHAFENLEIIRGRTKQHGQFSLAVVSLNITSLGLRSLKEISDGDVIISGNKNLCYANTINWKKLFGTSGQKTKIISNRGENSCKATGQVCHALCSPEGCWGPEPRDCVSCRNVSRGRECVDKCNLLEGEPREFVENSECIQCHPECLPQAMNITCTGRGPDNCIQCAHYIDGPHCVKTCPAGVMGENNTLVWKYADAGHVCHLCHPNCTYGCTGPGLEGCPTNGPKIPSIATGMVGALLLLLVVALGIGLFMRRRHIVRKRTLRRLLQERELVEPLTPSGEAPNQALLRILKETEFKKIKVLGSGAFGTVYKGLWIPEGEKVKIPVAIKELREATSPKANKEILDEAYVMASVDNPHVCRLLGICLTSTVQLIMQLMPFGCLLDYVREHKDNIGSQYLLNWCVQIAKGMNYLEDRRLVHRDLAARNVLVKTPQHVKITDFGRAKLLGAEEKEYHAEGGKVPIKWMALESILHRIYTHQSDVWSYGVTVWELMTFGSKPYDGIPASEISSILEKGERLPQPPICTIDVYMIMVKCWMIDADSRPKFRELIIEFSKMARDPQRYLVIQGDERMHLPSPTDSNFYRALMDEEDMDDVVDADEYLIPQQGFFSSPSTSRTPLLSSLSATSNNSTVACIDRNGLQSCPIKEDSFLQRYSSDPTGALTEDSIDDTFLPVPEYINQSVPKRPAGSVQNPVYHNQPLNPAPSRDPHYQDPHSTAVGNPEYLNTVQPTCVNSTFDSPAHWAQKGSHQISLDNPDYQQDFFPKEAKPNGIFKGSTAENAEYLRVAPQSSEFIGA

Row | Ratio IC50 (Homo sapiens [1]) | Structure (SMILES) | IC50 (A549) | IC50 (NCI-H1975) | IC50 (HT-29) | IC50 [2] | IC50 ([3]; read-out: IC50) | IC50 [4] | Ratio IC50 (Homo sapiens [5]) | IC50 ([3]; read-out: pIC50 (converted))
1 | – | C=CC(=O)Nc1cc(Nc2nccc(-c3cn(C)c4ccccc34)n2)c(OC)cc1N(C)CCN(C)C [OSIMERTINIB] | 870 nM | […] | 0.65 µM | – | – | – | – | –
2 | < 1 | C=CC(=O)Nc1cc(Nc2ncc3[nH]c(=O)n(-c4ccc(C(C)C)cc4)c3n2)c(OC)cc1N1CCOCC1 | 1170 nM | 4040 nM | 1.54 µM | – | – | – | – | –
3 | < 1 | C=CC(=O)Nc1cc(Nc2ncc3ncn(-c4ccc(C(C)C)cc4)c3n2)c(OC)cc1N1CCOCC1 | 4230 nM | 5100 nM | 23 µM | – | – | – | – | –
4 | < 1 | C=CC(=O)Nc1cc(Nc2ncc3ncn(-c4ccc(I)cc4)c3n2)c(OC)cc1N1CCN(C)CC1 | 6310 nM | 7320 nM | 20.7 µM | – | – | – | – | –
5 | 35 | C=CC(=O)Nc1cc(Nc2ncc3ncn(-c4ccc(F)c(Cl)c4)c3n2)c(OC)cc1N(C)CCN(C)C | 5190 nM | 100 nM | 1.61 µM | – | – | – | – | –
6 | 4 | C=CC(=O)Nc1cc(Nc2ncc3[nH]c(=O)n(-c4ccc(I)cc4)c3n2)c(OC)cc1N1CCOCC1 | 18500 nM | 4310 nM | 19.6 µM | – | – | – | – | –
7 | 3 | C=CC(=O)Nc1cc(Nc2ncc3ncn(-c4ccc(C)cc4)c3n2)c(OC)cc1N(C)CCN(C)C | 360 nM | 140 nM | 9.23 µM | – | – | – | – | –
8 | 7 | C=CC(=O)Nc1cc(Nc2ncc3ncn(-c4ccc(Cl)cc4Cl)c3n2)c(OC)cc1N(C)CCN(C)C | 11200 nM | 1610 nM | 20.6 µM | – | – | – | – | –
9 | 16 | C=CC(=O)Nc1cc(Nc2ncc3ncn(-c4ccc(CC)cc4)c3n2)c(OC)cc1N(C)CCN(C)C | 1970 nM | 130 nM | 8.18 µM | – | – | – | – | –
10 | 9 | C=CC(=O)Nc1cc(Nc2ncc3ncn(C4CCCC4)c3n2)c(OC)cc1N(C)CCN(C)C | 2900 nM | 330 nM | 20.9 µM | – | – | – | – | –
11 | < 1 | C=CC(=O)Nc1cc(Nc2ncc3ncn(-c4ccccc4F)c3n2)c(OC)cc1N(C)CCN(C)C | 5820 nM | 6720 nM | 9.75 µM | – | – | – | – | –
12 | 5 | C=CC(=O)Nc1cc(Nc2ncc3ncn(-c4ccc(C(C)C)cc4)c3n2)c(OC)cc1N1CCN(C)CC1 | 9250 nM | 1930 nM | 7.69 µM | – | – | – | – | –
13 | 1 | C=CC(=O)Nc1cc(Nc2ncc3[nH]c(=O)n(-c4ccc(C(C)C)cc4)c3n2)c(OC)cc1N1CCN(C)CC1 | 2050 nM | 2140 nM | 14.3 µM | – | – | – | – | –
14 | 58 | C=CC(=O)Nc1cc(Nc2ncc3ncn(-c4ccccc4)c3n2)c(OC)cc1N(C)CCN(C)C | 580 nM | 110 nM | 8.08 µM | – | – | – | – | –
15 | 15 | C=CC(=O)Nc1cc(Nc2ncc3[nH]c(=O)n(-c4ccc(I)cc4)c3n2)c(OC)cc1N(C)CCN(C)C | 1230 nM | 830 nM | 4.82 µM | – | – | – | – | –
16 | 1 | C=CC(=O)Nc1cc(Nc2ncc3ncn(-c4ccccc4Br)c3n2)c(OC)cc1N(C)CCN(C)C | 2090 nM | 1800 nM | 16.2 µM | – | – | – | – | –
17 | 7 | C=CC(=O)Nc1cc(Nc2ncc3ncn(-c4ccccc4Cl)c3n2)c(OC)cc1N(C)CCN(C)C | 12600 nM | 1710 nM | 11.3 µM | – | – | – | – | –
18 | 3 | C=CC(=O)Nc1cc(Nc2ncc3nc(Nc4ccccc4)n(C4CCCC4)c3n2)c(OC)cc1N(C)CCN(C)C | 780 nM | 230 nM | 11.4 µM | – | – | – | – | –
19 | 42 | C=CC(=O)Nc1cc(Nc2ncc3ncn(-c4ccc(OC)cc4)c3n2)c(OC)cc1N(C)CCN(C)C | 3330 nM | 160 nM | 1.74 µM | – | – | – | – | –
20 | < 1 | C=CC(=O)Nc1cc(Nc2ncc3[nH]c(=O)n(-c4ccc(I)cc4)c3n2)c(OC)cc1N1CCN(C)CC1 | 490 nM | 10400 nM | 39.3 µM | – | – | – | – | –
21 | 8 | C=CC(=O)Nc1cc(Nc2ncc3ncn(-c4ccc(Br)cc4)c3n2)c(OC)cc1N(C)CCN(C)C | 1150 nM | 140 nM | 1.46 µM | – | – | – | – | –
22 | < 1 | C=CC(=O)Nc1cc(Nc2ncc3ncn(-c4ccc(I)cc4)c3n2)c(OC)cc1N1CCOCC1 | 1520 nM | 29800 nM | 35.1 µM | – | – | – | – | –

Row | Structure (SMILES) | Ratio IC50 (Homo sapiens [1]) | IC50 (A549) | IC50 (NCI-H1975) | IC50 (HT-29) | IC50 [2] | IC50 ([3]; read-out: IC50) | IC50 [4] | Ratio IC50 (Homo sapiens [5]) | IC50 ([3]; read-out: pIC50 (converted))
23 | C=CC(=O)Nc1cc(Nc2ncc3ncn(-c4ccc(F)cc4)c3n2)c(OC)cc1N(C)CCN(C)C | 7 | 420 nM | 61 nM | 12 µM | 18.2 nM | 3.2 nM | 5.8 nM | 5.6 | –
24 | C=CC(=O)Nc1cc(Nc2ncc3nc(Nc4ccccc4)n(C(C)C)c3n2)c(OC)cc1N(C)CCN(C)C | 31 | 1420 nM | 46 nM | 4.72 µM | 41 nM | 5.1 nM | – | 8 | –
25 | C=CC(=O)Nc1cc(Nc2ncc3ncn(-c4ccc(I)cc4)c3n2)c(OC)cc1N(C)CCN(C)C | 115 | 8710 nM | 76 nM | 9.52 µM | 17 nM | 3.5 nM | 4.7 nM | 4.9 | –
26 | C=CC(=O)Nc1cc(Nc2ncc3ncn(-c4ccc(C(C)C)cc4)c3n2)c(OC)cc1N(C)CCN(C)C | 196 | 14500 nM | 74 nM | 15.3 µM | 25 nM | 4.2 nM | – | 6 | –
27 | C=CC(=O)Nc1cc(Nc2ncc3nc(Nc4ccccc4)n(C)c3n2)c(OC)cc1N(C)CCN(C)C | 160 | 6080 nM | 38 nM | 8.7 µM | 22.4 nM | 2.7 nM | 3.5 nM | 8.3 | 2.69 nM
28 | C=CC(=O)Nc1cc(Nc2ncc3ncn(-c4ccc(F)c(Br)c4)c3n2)c(OC)cc1N(C)CCN(C)C | 86 | 3020 nM | 35 nM | 3.64 µM | 10 nM | 2.3 nM | – | 4.3 | –
29 | C=CC(=O)Nc1cc(Nc2ncc3ncn(-c4ccc(Cl)cc4)c3n2)c(OC)cc1N(C)CCN(C)C | 30 | 1860 nM | 85 nM | 7.69 µM | 15.6 nM | 3.9 nM | 6.4 nM | 7 | –
